In ChEMBL document CHEMBL1129787, “Synthesis of potent cyclic hexapeptide NK-1 antagonists. Use of a minilibrary in transforming a peptidal somatostatin receptor ligand into an NK-1 receptor ligand via a polyvalent peptidomimetic” (J Med Chem, 1996):
Non-standard residues stand in square brackets, D forms with d. Residues, ends and D or L forms follow the SMILES beside them. Phe(4-F) = N[C@@H](Cc1ccc(F)cc1)C(=O)O; 1Nal = N[C@@H](Cc1cccc2ccccc12)C(=O)O

How the values were obtained:
Substance-P receptor [1] = molecular target: T1, Substance-P receptor (Homo sapiens, UniProt P25103); assay: Percent Inhibition against Tachykinin receptor 1 at 2 uM
T1 sequence (P25103 whole entry): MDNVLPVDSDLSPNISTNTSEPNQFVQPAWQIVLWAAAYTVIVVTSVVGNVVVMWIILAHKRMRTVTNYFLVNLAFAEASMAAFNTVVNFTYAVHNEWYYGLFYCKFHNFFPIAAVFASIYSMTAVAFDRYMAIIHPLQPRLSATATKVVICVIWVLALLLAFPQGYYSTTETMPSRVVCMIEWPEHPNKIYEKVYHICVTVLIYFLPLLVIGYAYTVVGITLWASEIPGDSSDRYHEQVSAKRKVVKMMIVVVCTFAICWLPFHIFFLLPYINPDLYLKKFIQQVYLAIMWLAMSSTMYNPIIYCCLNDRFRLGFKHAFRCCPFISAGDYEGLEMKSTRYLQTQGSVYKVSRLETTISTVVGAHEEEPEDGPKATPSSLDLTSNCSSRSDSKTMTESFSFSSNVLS

Substance-P receptor [2] = molecular target: T1, Substance-P receptor; assay: Inhibition of Tachykinin receptor 1
Outline: (§1)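 NK-1 receptor inhibition assay. IC50 is reported in nM as the mean ± SD.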

[3] = molecular target: Beta-2 adrenergic receptor (Homo sapiens, UniProt P07550); assay: Binding affinity towards cloned human Beta-2 adrenergic receptor
Beta-2 adrenergic receptor, sequence (P07550 whole entry): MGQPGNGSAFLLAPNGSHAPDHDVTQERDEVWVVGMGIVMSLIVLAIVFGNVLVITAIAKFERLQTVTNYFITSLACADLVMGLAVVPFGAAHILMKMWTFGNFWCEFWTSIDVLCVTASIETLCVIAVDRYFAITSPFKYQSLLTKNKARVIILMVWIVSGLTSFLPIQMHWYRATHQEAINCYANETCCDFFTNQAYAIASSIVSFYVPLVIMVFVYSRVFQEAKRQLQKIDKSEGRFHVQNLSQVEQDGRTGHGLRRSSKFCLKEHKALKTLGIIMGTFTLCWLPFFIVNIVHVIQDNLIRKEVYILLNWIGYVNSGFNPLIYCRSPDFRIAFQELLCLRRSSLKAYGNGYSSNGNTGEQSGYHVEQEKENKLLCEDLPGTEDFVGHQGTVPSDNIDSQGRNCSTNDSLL

Somatostatin receptor [4] = assay: Ability to inhibit binding of […]-CGP 23996 to somatostatin receptor on membranes from cerebral cortex; assay type: tissue-based
Somatostatin receptor [5] = assay: Ability to inhibit binding of […]-CGP 23996 to somatostatin receptor on membranes from pituitary
Substance-P receptor [6] = molecular target: T1, Substance-P receptor; assay: Binding affinity towards Tachykinin receptor 1; outline: as §1

| SMILES | IC50 (Substance-P receptor [2]) [nM] | also measured |
| --- | --- | --- |
| C[C@@H](O)[C@@H]1NC(=O)[C@H](Cc2ccccc2)NC(=O)[C@@H](Cc2c[nH]c3ccccc23)NC(=O)[C@@H]2CCCN2C(=O)[C@@H]2CCCN2C(=O)[C@H](Cc2ccccc2)NC1=O | – | inhibition (Substance-P receptor [1]): 51% |
| C[C@@H]1NC(=O)[C@@H]2CCCN2C(=O)[C@H](Cc2ccccc2)NC(=O)[C@H]([C@@H](C)O)NC(=O)[C@H](Cc2ccccc2)NC(=O)[C@@H](Cc2c[nH]c3ccccc23)NC1=O | 549 | – |
| NCCCCCOC[C@H]1O[C@@H](OCCc2c[nH]c3ccccc23)[C@H](OCc2ccccc2)[C@@H](OCc2ccccc2)[C@@H]1OCc1ccccc1 | – | IC50 [3]: 3 µM; IC50 (Somatostatin receptor [4]): 5 µM; IC50 (Somatostatin receptor [5]): 5 µM |
| CC(C)C[C@@H]1NC(=O)[C@@H](Cc2c[nH]c3ccccc23)NC(=O)[C@H](Cc2ccccc2)NC(=O)[C@@H]2CCCN2C(=O)[C@H](Cc2ccccc2)NC(=O)[C@H]([C@@H](C)O)NC1=O | 2730 | – |
| C[C@@H](O)[C@@H]1NC(=O)[C@H](Cc2ccccc2)NC(=O)[C@@H](Cc2c[nH]c3ccccc23)NC(=O)[C@H](CC2CCCCC2)NC(=O)[C@@H]2CCCN2C(=O)[C@H](Cc2ccccc2)NC1=O | 198 | – |
| CC(=O)NCCCCCOC[C@H]1O[C@@H](OCCc2c[nH]c3ccccc23)[C@H](OCc2ccccc2)[C@@H](OCc2ccccc2)[C@@H]1OCc1ccccc1 | – | IC50 (Substance-P receptor [6]): 60 nM |
| C[C@@H](O)[C@@H]1NC(=O)[C@H](Cc2ccccc2)NC(=O)[C@@H](Cc2c[nH]c3ccccc23)NC(=O)[C@H](CO)NC(=O)[C@@H]2CCCN2C(=O)[C@H](Cc2ccccc2)NC1=O | 596 | – |
| C[C@@H]1NC(=O)[C@@H](Cc2c[nH]c3ccccc23)NC(=O)[C@H](Cc2ccccc2)NC(=O)[C@@H]2CCCN2C(=O)[C@H](Cc2ccccc2)NC(=O)[C@H]([C@@H](C)O)NC1=O | 4090 | – |
| C[C@@H](O)[C@@H]1NC(=O)[C@H](CCCCN)NC(=O)[C@@H](Cc2c[nH]c3ccccc23)NC(=O)[C@H](Cc2ccccc2)NC(=O)[C@@H]2CCCN2C(=O)[C@H](Cc2ccccc2)NC1=O (cyclo(PF[dW]KTF)) | > 1000 | – |
| CC(C)[C@@H]1NC(=O)[C@H](CCCCN)NC(=O)[C@@H](Cc2c[nH]c3ccccc23)NC(=O)[C@H](Cc2ccc(O)cc2)NC(=O)[C@H](C)N(C)C(=O)[C@H](Cc2ccccc2)NC1=O [SEGLITIDE] | > 1000 | – |
| C[C@@H](O)[C@@H]1NC(=O)[C@H](Cc2ccccc2)NC(=O)[C@@H](Cc2c[nH]c3ccccc23)NC(=O)[C@H](CC(=O)O)NC(=O)[C@@H]2CCCN2C(=O)[C@H](Cc2ccccc2)NC1=O (cyclo(D[dW]FTFP)) | 1390 | – |
| C[C@@H](O)[C@@H]1NC(=O)[C@H](Cc2ccc(O)cc2)NC(=O)[C@@H](Cc2c[nH]c3ccccc23)NC(=O)[C@H](Cc2ccccc2)NC(=O)[C@@H]2CCCN2C(=O)[C@H](Cc2ccccc2)NC1=O (cyclo(FPF[dW]YT)) | 1050 | – |
| NCCCCCOC[C@H]1O[C@@H](OCCc2c[nH]c3ccccc23)[C@H](OCc2ccccc2)C[C@@H]1OCc1ccccc1 | – | IC50 [3]: 3 µM; IC50 (Substance-P receptor [6]): 180 nM |
| C[C@H](O)[C@@H]1NC(=O)[C@H](Cc2ccccc2)NC(=O)[C@@H](Cc2c[nH]c3ccccc23)NC(=O)[C@@H](Cc2ccccc2)NC(=O)[C@@H]2CCCN2C(=O)[C@H](Cc2ccccc2)NC1=O | 496 | – |

Second part, led by results:

| IC50 (Substance-P receptor [2]) [nM] | SMILES | also measured |
| --- | --- | --- |
| 85 | C[C@@H](O)[C@@H]1NC(=O)[C@H](Cc2ccccc2)NC(=O)[C@@H](Cc2c[nH]c3ccccc23)NC(=O)[C@H](CCc2ccccc2)NC(=O)[C@@H]2CCCN2C(=O)[C@H](Cc2ccccc2)NC1=O | – |
| 15 | C[C@@H](O)[C@@H]1NC(=O)[C@H](Cc2ccccc2)NC(=O)[C@@H](Cc2c[nH]c3ccccc23)NC(=O)[C@H](Cc2cccc3ccccc23)NC(=O)[C@@H]2CCCN2C(=O)[C@H](Cc2ccccc2)NC1=O (cyclo([1Nal][dW]FTFP)) | – |
| 28 | C[C@@H](O)[C@@H]1NC(=O)[C@H](Cc2ccc(F)cc2)NC(=O)[C@@H](Cc2c[nH]c3ccccc23)NC(=O)[C@H](Cc2ccccc2)NC(=O)[C@@H]2CCCN2C(=O)[C@H](Cc2ccccc2)NC1=O (cyclo(FPF[dW][Phe(4-F)]T)) | – |
| 2 | C[C@@H](O)[C@@H]1NC(=O)[C@H](Cc2ccc(F)cc2)NC(=O)[C@@H](Cc2c[nH]c3ccccc23)NC(=O)[C@H](Cc2cccc3ccccc23)NC(=O)[C@@H]2CCCN2C(=O)[C@H](Cc2ccccc2)NC1=O (cyclo([1Nal][dW][Phe(4-F)]TFP)) | – |
| 95 | C[C@H](O)[C@@H]1NC(=O)[C@H](Cc2ccccc2)NC(=O)[C@@H](Cc2c[nH]c3ccccc23)NC(=O)[C@H](Cc2ccccc2)NC(=O)[C@@H]2CCCN2C(=O)[C@H](Cc2ccccc2)NC1=O | – |
| 59 | COc1ccc(C[C@@H]2NC(=O)[C@@H](Cc3c[nH]c4ccccc34)NC(=O)[C@H](Cc3ccccc3)NC(=O)[C@@H]3CCCN3C(=O)[C@H](Cc3ccccc3)NC(=O)[C@H]([C@@H](C)O)NC2=O)cc1 (cyclo(FPF[dW]Y(Me)T)) | – |
